Published values gathered from unrelated publications.
Lines come from different studies, so protocols differ.
Target: Calcium/calmodulin-dependent protein kinase type IV (CAMK4, Homo sapiens, UniProt Q16566)
Sequence (Q16566 1-473, as in one of the studies): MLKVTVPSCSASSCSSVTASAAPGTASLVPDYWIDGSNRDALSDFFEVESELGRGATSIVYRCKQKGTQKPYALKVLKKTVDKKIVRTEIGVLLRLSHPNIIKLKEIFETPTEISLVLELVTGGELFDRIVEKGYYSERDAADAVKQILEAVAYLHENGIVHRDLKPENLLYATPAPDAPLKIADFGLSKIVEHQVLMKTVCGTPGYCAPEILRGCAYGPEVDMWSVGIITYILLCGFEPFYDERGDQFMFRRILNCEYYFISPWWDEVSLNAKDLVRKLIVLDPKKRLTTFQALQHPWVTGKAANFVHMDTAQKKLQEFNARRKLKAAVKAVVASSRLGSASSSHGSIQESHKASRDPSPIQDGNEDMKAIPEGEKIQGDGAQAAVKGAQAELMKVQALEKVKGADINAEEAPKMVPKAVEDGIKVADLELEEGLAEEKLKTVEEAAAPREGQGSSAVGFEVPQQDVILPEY

| Structure (SMILES) | effect on | mode | technique | concentration | measurement | result |
| --- | --- | --- | --- | --- | --- | --- |
| Cc1ccc(NC(=O)c2ccc(CN3CCN(C)CC3)cc2)cc1Nc1nc(-c2cccnc2)cs1 | cell-free assay | – | – | 0.5 µM | remaining signal | 98.6% |
| Cn1c2c(c3ccc(Cl)c(Cl)c31)C(C#N)C1(CCOCC1)NC2=O (stereo not drawn) | thermal stability | – | DSF | 10 µM | ΔTm | 0 °C |
| CNc1cccc2cc(C(=O)Nc3ccc(C(=O)O)cc3)c(=O)[nH]c12 | enzyme activity | inhibitor | – | 10 µM | inhibition | 11% |
| CN([C@@H]1CCc2c(CC(=O)O)c3ccccc3n2C1)S(=O)(=O)c1ccc(F)cc1 | cell-free assay | – | competition with immobilised ligand | 1 µM | remaining binding | 85% |
| COc1cc2c(N3CCN(C(=O)Nc4ccc(OC(C)C)cc4)CC3)ncnc2cc1OCCCN1CCCCC1 | cell-free assay | – | – | 0.5 µM | remaining signal | 99.3% |
| Cc1cnc(NC2CCOCC2)nc1-n1cnc(C(=O)NC(CN)c2cc(F)cc(Cl)c2)c1 (stereo not drawn) | enzyme activity | inhibitor | radiometric | 1 µM | remaining activity | 49% |
| CCN(CC)c1ccc(C2=NNC(=O)CC2C)cc1[N+](=O)[O-] (stereo not drawn) | enzyme activity | inhibitor | – | 10 µM | remaining activity | 102% |
| COc1cc2c(Nc3ccc(Br)cc3F)ncnc2cc1OCC1CCN(C)CC1 | cell-free assay | – | – | 0.5 µM | remaining signal | 101% |
| Cc1nccc(COC(=O)N2C[C@@H]3[C@@H](CNC(=O)c4ccc5[nH]nnc5c4)[C@@H]3C2)n1 | cell-free assay | – | competition with immobilised ligand | 1 µM | remaining binding | 95% |
| Cc1cc(NC(=O)c2cccc3cc(-c4cccc5[nH]nc(N)c45)ccc23)ccc1F | enzyme activity | inhibitor | – | 0.1 µM | activity vs control | 104% |
| O=S(=O)(NC1CCC(c2cc(F)ccc2F)(S(=O)(=O)c2ccc(Cl)cc2)CC1)C(F)(F)F (stereo not drawn) | cell-free assay | – | competition with immobilised ligand | 1 µM | remaining binding | 100% |
| Cn1c2c(c3ccccc31)C(C#N)C(C)(C)NC2=O (stereo not drawn) | thermal stability | – | DSF | 10 µM | ΔTm | 0 °C |
| O=C(O)[C@H]1[C@H](Cn2nnc3ccccc3c2=O)CC[C@@H]1C(=O)c1ccc(OCCC2CCOCC2)cc1 | cell-free assay | – | competition with immobilised ligand | 1 µM | remaining binding | 78% |
| Cn1c2c(c3ccc(Cl)c(Cl)c31)C(C#N)C1(CCNCC1)NC2=O (racemic) | thermal stability | – | DSF | 10 µM | ΔTm | -0.1 °C |
| O=C(O)c1ccc2c3c1cccc3c(=O)n1c3ccccc3nc21 | cell-free assay | – | – | 0.5 µM | remaining signal | 101% |
| O=C(Nc1cnn(-c2csc(C(=O)NC3COC3)c2)c1)Nc1c(F)cccc1Cl | enzyme activity | inhibitor | – | 5 µM | remaining activity | 98.7% |
| CC(=O)c1c(NS(C)(=O)=O)c2cc(-c3ccc(Cl)cc3)c(-c3ccc(Cl)cc3Cl)nc2n(C)c1=O | cell-free assay | – | competition with immobilised ligand | 1 µM | remaining binding | 100% |

| Structure (SMILES) | effect on | mode | technique | concentration | measurement | result |
| --- | --- | --- | --- | --- | --- | --- |
| CCN1CCC2(CC1)NC(=O)c1c(c3ccc(Cl)c(Cl)c3n1C)C2C#N (racemic) | thermal stability | – | DSF | 10 µM | ΔTm | 0.1 °C |
| CNC(=O)c1cc(Oc2ccc(NC(=O)Nc3ccc(Cl)c(C(F)(F)F)c3)cc2)ccn1 | enzyme activity | inhibitor | – | 0.3 µM | inhibition | -4% |
| CN1CCC2(CC1)NC(=O)c1c(c3ccc(Cl)c(Cl)c3n1C)C2C#N (racemic) | thermal stability | – | DSF | 10 µM | ΔTm | -0.2 °C |
| CCN(CC)CCNC(=O)c1c(C)[nH]c(/C=C2\C(=O)Nc3ccc(F)cc32)c1C | enzyme activity | inhibitor | – | 0.3 µM | inhibition | 22% |
| Cn1nc(C(=O)NCc2ccc(C(=O)O)cc2)cc1-c1ccc2[nH]ccc2c1 | cell-free assay | – | competition with immobilised ligand | 0.1 µM | remaining binding | 92% |
| CCC1(CC)NC(=O)c2c(c3ccc(Cl)c(Cl)c3n2C)C1C#N (stereo not drawn) | thermal stability | – | DSF | 10 µM | ΔTm | -0.2 °C |
| Cc1sc(C(=O)NC2COC2)cc1-n1cc(NC(=O)Nc2c(F)cccc2Cl)cn1 | enzyme activity | inhibitor | – | 10 µM | remaining activity | 98.5% |
| CCCOc1ccc(OC)c(F)c1C(=O)c1ccc(C(=O)N[C@@H]2CNC[C@H]2NC(=O)c2ccc3[nH]ncc3c2)cc1 | enzyme activity | inhibitor | – | 10 µM | remaining activity | 95% |
| CC(C)(C)c1nc2c(s1)c1nc(N)ncc1c1ccc(NS(=O)(=O)c3c(F)cccc3F)c(F)c12 | enzyme activity | inhibitor | radiometric | 1 µM | remaining activity | 94% |
| O=C(O)c1cc(-c2ccc(C3CCNCC3)cc2)c2ccc(-c3ccc(C(F)(F)F)cc3)cc2c1 | cell-free assay | – | competition with immobilised ligand | 1 µM | remaining binding | 100% |
| CN(C)C1CCN(CC#Cc2nn(C3CCCC3)c3nc(NCc4ccccc4)ncc23)C1 (stereo not drawn) | enzyme activity | inhibitor | FRET | 0.1 µM | inhibition | 4% |
| O=C(NCCCC1CCCCC1)c1ccc(CNC(=O)c2cnn(-c3ccccc3)c2C(F)(F)F)cc1 | cell-free assay | – | competition with immobilised ligand | 0.1 µM | remaining binding | 100% |
| COc1cc2ncnc(Nc3ccc(Oc4ccccc4)cc3C)c2cc1OC | enzyme activity | inhibitor | – | 1 µM | inhibition | -20% |
| O=C1NC(=O)c2cc(Nc3ccc(F)cc3)c(Nc3ccc(F)cc3)cc21 | cell-free assay | – | – | 0.5 µM | remaining signal | 98.7% |
| CC(C)(O)[C@H]1CC[C@H](Nc2ccc3ncc(-c4cccc(C(F)(F)F)c4)n3n2)CC1 | enzyme activity | inhibitor | – | 1 µM | remaining activity | 107% |
| COc1cc(Cl)c(C(=O)N[C@@H](CN[C@H]2CC[C@@H](N)CC2)Cc2ccc(C#N)cc2)cc1-c1ccc(CN[C@H](C)c2ccc(C)cc2)o1 | enzyme activity | inhibitor | – | 1 µM | remaining activity | 92% |
